Screens: PubChem, The Scripps Research Institute Molecular Screening Center
ARFGAP1 inhibitor: inhibitors of rat ARFGAP1 GAP activity, primary screen, biochemical, fluorescence polarization, GDP tracer; inhibition, % at 16.5 µM; Arfgap1-stimulated ARF1 GTP hydrolysis, GDP FP detection; 360,000 tested, 0.26% active;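 active = inhibition above a per-plate limit, mean inhibition of low control wells plus 3 SD, cut at about 25% in these data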;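 note: 0% = DMSO wells with enzyme and 100% = wells lacking Arfgap1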
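Assay system: Rat Arfgap1 GAP domain (His6, aa 1-136), purified enzyme | Buffer or medium: HEPES 25 mM pH 7.5, NaCl 150 mM, MgCl2, DTT | Schedule: GTP hydrolysis reaction 2 h at 25 °C | Signal: FP of antibody-bound GDP Alexa 633 tracer, ex 620/em 688 nm | Measure: Percent inhibition of Arfgap1-stimulated GTP hydrolysis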
PREPL inh: PREPL enzyme inhibitors, primary screen, biochemical, fluorescence polarization; 320,000 tested, 0.68% active; recombinant PREPL, fluorescence polarization activity-based probe; inhibition, % at 5.96 µM; Prolyl endopeptidase-like (Homo sapiens), Q4J6C6; in the data active = inhibition above about 43%;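 note: 0% = enzyme with DMSO and 100% = wells lacking enzyme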
IDE inh: human IDE inhibitors in live cells, primary screen, fluorescence polarization, HEK cells, FAbetaB substrate. Insulin-degrading enzyme (Homo sapiens), P14735. FAbetaB cleavage. inhibition, % at 5.59 µM. 320,000 tested, 0.41% active. AID 434962, 2010;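 active = percent inhibition above the average of all tested compounds plus 3 SD, set per screening campaign, cut at about 16% in these data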;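 note: IDE supplied by intact live HEK cells; FP after avidin binding of uncleaved biotin substrate so inhibition keeps polarization high; 0% = DMSO wells and 100% = 60 µM reference IDE inhibitor Ii1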
IDE act: human IDE activators in live cells, primary screen, fluorescence polarization, HEK cells, FAbeta-B substrate; FAbeta-B cleavage; 0% vehicle, 100% cell-free pure enzyme wells; 340,000 tested, 0.073% active; activation, % at 5.96 µM; AID 493087, 2011; Insulin-degrading enzyme (Homo sapiens), P14735;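 active = activation above the mean of all tested compounds plus 3 SD, set per screening campaign, cut at about 17% in these data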
ASAP1 GAP inh: inhibitors of human ASAP1 ArfGAP activity, primary screen, biochemical, fluorescence polarization; Arf-GAP with SH3 domain, ANK repeat and PH domain-containing protein 1 (Homo sapiens), …; ASAP1-stimulated ARF1 GTP hydrolysis, GDP FP detection; inhibition, % at 16.5 µM; 360,000 tested, 0.19% active; AID 624377, 2012; in the data active = inhibition above about 25%;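 note: 0% = vehicle with enzyme and substrate and 100% = no enzyme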
Target sequence (Q9ULH1 325-724 limits assumed): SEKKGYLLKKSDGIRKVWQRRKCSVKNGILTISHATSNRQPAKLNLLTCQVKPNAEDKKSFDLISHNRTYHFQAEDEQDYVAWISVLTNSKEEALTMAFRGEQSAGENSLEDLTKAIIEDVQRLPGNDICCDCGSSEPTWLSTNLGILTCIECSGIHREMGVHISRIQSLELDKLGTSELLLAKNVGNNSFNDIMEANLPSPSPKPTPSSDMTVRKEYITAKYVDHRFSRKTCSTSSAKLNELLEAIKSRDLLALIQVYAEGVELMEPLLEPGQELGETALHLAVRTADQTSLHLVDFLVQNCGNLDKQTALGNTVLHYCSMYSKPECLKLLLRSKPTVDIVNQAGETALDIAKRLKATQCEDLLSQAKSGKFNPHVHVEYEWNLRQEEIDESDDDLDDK
IDE cell inh cf: human IDE inhibitors in live cells, confirmation, fluorescence polarization, HEK cells, FAbetaB substrate; FAbetaB cleavage; inhibition, % at 5.59 µM; 1,200 tested, 51% active; shares compounds with IDE inh;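 active = mean inhibition across triplicate wells above the cutoff set by the earlier primary insulin-degrading enzyme screen, cut at about 16% in these data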;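 note: 0% = DMSO wells and 100% = 60 µM reference IDE inhibitor Ii1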
HEK293 tox: cytotoxicity in HEK cells, cytotoxicity control for IDE inhibitor project, cell-based, luminescence; shares compounds with IDE inh; HEK293 cytotoxicity, ATP luminescence; 1,200 tested, 28% active; inhibition, % at 5.59 µM; in the data active = inhibition above about 22%;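 note: 0% = vehicle wells and 100% = reference cytotoxic drug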
IDE FP artifact: fluorescent or optically active artefacts, dose response, artefact control for IDE inhibitor project, biochemical, fluorescence polarization; shares compounds with IDE inh; FP counterscreen for fluorescent artifacts, IDE probe project; IC50, µM; 30 tested, under 10 active; AID 588718, 2011; call rule not given here
Numbers without * were called inactive; nt = no result given. Shown are actives, neighbours in structure and some others; about 1.2% of the full set was active somewhere.

SMILES	ARFGAP1 inhibitor	PREPL inh	IDE inh	IDE act	ASAP1 GAP inh	IDE cell inh cf	HEK293 tox	others
O=c1cc(Cc2nnc(SCc3ccccc3)n2-c2ccc(Cl)cc2)[nH]c(=O)[nH]1	-3	-19	-1	-1	-2	nt	nt
O=C(N/N=C\c1ccc(-c2cccc(Cl)c2)o1)C(=O)NC1CCCC1	8	9	0	-3	-14	nt	nt
COc1ccc(-c2cn(CCO)c(CCN)n2)cc1	6	3	-6	-3	0	nt	nt
Cn1c(SCc2nc3ccccc3[nH]2)nnc1-c1cccc(Cl)c1	nt	nt	nt	nt	nt	nt	nt	IDE FP artifact=>55
Nc1[nH]c(C(=O)c2ccccc2)c(-c2cccc(C(F)(F)F)c2)c1C(=O)c1c[nH]c2ccccc12	9	nt	nt	nt	14	nt	nt
O=c1c2ccccc2sn1-c1ccc(S(=O)(=O)N2CCCC2)cc1	-11	2	38*	-50	0	12	22
O=C(NN1C(=O)/C(=C/c2ccc(O)c(O)c2)SC1=S)c1ccccc1	1	-46	43*	-43	-1	87*	17
COc1cc(C(=O)NCCN2CCN(C(=O)c3cc(OC)c(OC)c(OC)c3)CC2)cc(OC)c1OC	-2	-1	-4	-6	11	nt	nt
CC(C)c1ccc(NC(=O)CSc2nnc(CN3CCOCC3)n2C)cc1	6	-1	17*	-27	7	13	15
O=C1/C(=C\c2ccc(O)cc2)SC(=S)N1/N=C/c1ccc(O)cc1	6	-30	75*	-160	19	98*	11
Cc1ccccc1COc1ccc(/C(O)=C2/C(=O)C(=O)N(CCCn3ccnc3)C2c2ccco2)cc1 (configuration not stated)	-1	14	18*	-19	0	11	13
O=C(Nc1nc(-c2nc3ccccc3s2)cs1)c1ccc(S(=O)(=O)N2CCOCC2)cc1	12	-79	3	4	9	nt	nt
CC(=O)c1ccc(N2CCN(C(=O)/C=C/c3ccc(S(=O)(=O)NCc4ccco4)cc3)CC2)cc1	4	-10	21*	-14	-3	0	49*
COc1ccc(Nc2cc(C)c3c(O)cccc3n2)cc1	-6	15	0	-1	0	nt	nt
S=C(NCc1ccco1)N1CCN(c2nc(-c3ccccc3)cs2)CC1	15	-10	18*	-9	-4	7	10
CCN(CC)c1ccc(/C=C2/C(=O)c3ccc(C(=O)O)cc3C2=O)cc1	-14	16	138*	-71	-7	26*	16
CC1CCCN(C(=O)c2cc(S(=O)(=O)N3CCCCC3)c[nH]2)C1 (configuration not stated)	-17	5	-4	7	2	nt	nt
COc1cccc(-c2nnc(SCc3nc4ccccc4[nH]3)n2Cc2ccco2)c1	nt	nt	nt	nt	nt	nt	nt	IDE FP artifact=>55
COc1cccc(NC(=O)CN2C(=O)NC3(CCc4ccccc43)C2=O)c1 (configuration not stated)	-6	-1	-2	1	2	nt	nt
Cc1c(CCOC(=O)C23CC4CC(CC(C4)C2)C3)sc[n+]1CC#N	1	-4	0	3	10	nt	nt
N=c1oc2c3c4c(cc2cc1C(=O)Nc1ccccc1)CCCN4CCC3	nt	38	51*	-30	nt	26*	21
CCc1nnc(NC(=O)CN2CCN(c3ccccc3F)CC2)s1	-2	0	1	0	12	nt	nt
CSc1ncccc1C(=O)OCC(=O)NC1CCCc2ccccc21 (configuration not stated)	2	0	19*	-16	4	0	15
